What was measured:
Assay type in all cases: functional
Mus musculus [1] = assay: Dose of compound causing a neurological deficit in 50% of mice after ip administration; 45-89
In short: (§1)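 Traction test in male Hilltop ICR-derived mice (19-30 g, groups of 8-10) just before electroshock, 15 min after ip or 30 min after oral dosing. Mice placed on a 16-gauge, 65-cm copper wire 40 cm above the table; deficit scored as failure to stay on for 10 s. ND50 with 95% limits by Litchfield-Wilcoxon.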

Mus musculus [2] = assay: Compound was evaluated for anticonvulsant activity by maximal electroshock assay(MES) in mice after ip administration; 8-17
In short: (§2)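 Male Hilltop ICR-derived mice (19-30 g), groups of 8-10, dosed ip with compound or aqueous vehicle. After 15 min pretreatment, a transcorneal 60-Hz, 50 mA shock was given for 0.2 s. Just before the shock, each mouse was tested on a horizontal wire (10 s). Quantal data were analysed by Litchfield-Wilcoxon to give ED50 with 95% confidence limits.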

Mus musculus [3] = assay: Protective index is defined as ND50 (i.p.) divided by MES ED50(i.p.)
In short: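 Ratio of ND50 from the wire traction test to MES ED50, both measured by the same route (ip or oral) in the same animals. Quantal dose-response data for each were evaluated by Litchfield-Wilcoxon.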

Mus musculus [4] = assay: Dose of compound causing a neurological deficit in 50% of mice after ip administration; 19-38; in short: as §1
Mus musculus [5] = assay: Compound was evaluated for anticonvulsant activity by maximal electroshock assay(MES) in mice after ip administration; 8-16; in short: as §2

Row | Structure (SMILES) | ND50 (Mus musculus [1]) | ED50 (Mus musculus [2]) | PI (Mus musculus [3]) | ND50 (Mus musculus [4]) | ED50 (Mus musculus [5])
1 | Cl.OC(CCn1ccnc1)c1ccc2ccccc2c1 (stereo unspecified) | 64 mg/kg | 13 mg/kg | 4.9 | – | –
2 | CCOC(Cn1ccnc1)c1ccc2ccccc2c1 (stereo unspecified) | – | – | 2.5 | 27 mg/kg | 11 mg/kg
